Assays:
[1] = Elimination half life in BALB/c mouse at 50 mg/kg, po; assay type: ADME, organism-based; set-up: dose 50 mg/kg, route oral; settings: in vivo, read-out: beta t1/2
Outline: (§1)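 50 mg/kg by oral gavage in 3% EtOH-7% Tween 80-90% normal saline to groups of three females (BALB/c mice, 8–10 weeks, tail bleed; Sprague-Dawley rats, 10–12 weeks, saphenous vein). Plasma extracted with acetonitrile/internal standard, LC/MS; means of three animals. Oral elimination half-life depends on absorption rate as well as elimination.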

Plasmodium falciparum [2] = experiment: Antiplasmodial activity against chloroquine-resistant Plasmodium falciparum K1 by [3H]hypoxanthine uptake; assay type: functional; settings: read-out: ED50 (the source's name)
Outline: (§2)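 Asynchronous cultures at 0.5% parasitemia and 0.5% hematocrit in RPMI 1640 with 20% heat-inactivated human A+ plasma, exposed to serially diluted inhibitor (top final 5 μM, from DMSO stock) under 5% CO2/5% O2/90% N2 at 37°C for 48 h. [3H]hypoxanthine was then added for 24 h and harvested counts were background-subtracted against DMSO-only controls. ED50 came from linear regression, as the mean of duplicates.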

[3] = AUC in Sprague-Dawley rat at 50 mg/kg, po; assay type: ADME, organism-based; set-up: dose 50 mg/kg, route oral; settings: plasma
Outline: (§3)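 Three female BALB/c mice (lines for mice, 8–10 weeks) or three female Sprague-Dawley rats (10–12 weeks) per group; 50 mg/kg oral gavage in 3% EtOH-7% Tween 80-90% normal saline. Plasma sampled at set times (tail bleed in mice, saphenous vein in rats), extracted with acetonitrile plus internal standard, quantified by LC/MS; AUC as mean of three animals.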

[4] = Elimination half life in Sprague-Dawley rat at 50 mg/kg, po; assay type: ADME, organism-based; set-up: dose 50 mg/kg, route oral; settings: in vivo, read-out: beta t1/2; outline: as §1
[5] = Cmax in Sprague-Dawley rat at 50 mg/kg, po; assay type: ADME, organism-based; set-up: dose 50 mg/kg, route oral; settings: in vivo; outline: as §1
[6] = Metabolic stability in mouse liver microsomes; assay type: ADME, Microsome
Outline: (§4)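 Pooled female liver microsomes at 0.5 mg/ml in 0.1 M potassium phosphate pH 7.4, 3 mM MgCl2, 1 mM EDTA, with NADPH regenerating system (1 mM NADP+, 5 mM glucose-6-phosphate, 1 U/ml G6PDH). Preincubated 10 min at 37°C, then compound added to 1 μM final. Time points quenched with 3 volumes acetonitrile plus internal standard; parent quantified by LC/MS; half-life reported.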

[7] = Inhibition of Plasmodium falciparum protein farnesyltransferase by SPA method
[8] = AUC in BALB/c mouse at 50 mg/kg, po; assay type: ADME, organism-based; set-up: dose 50 mg/kg, route oral; settings: plasma; outline: as §3
[9] = Cmax in BALB/c mouse at 50 mg/kg, po; assay type: ADME, organism-based; set-up: dose 50 mg/kg, route oral; settings: in vivo; outline: as §1
[10] = Metabolic stability in rat liver microsomes; assay type: ADME, Microsome; outline: as §4
Plasmodium falciparum [11] = experiment: Antiplasmodial activity against chloroquine-sensitive Plasmodium falciparum 3D7 by [3H]hypoxanthine uptake; assay type: functional; settings: read-out: ED50 (the source's name); outline: as §2
Plasmodium falciparum [12] = experiment: Antiplasmodial activity against Plasmodium falciparum by [3H]hypoxanthine uptake; assay type: functional; settings: read-out: ED50 (the source's name)
Outline: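 Asynchronous P. falciparum (3D7 or K1) in RPMI 1640 with 20% heat-inactivated human A+ plasma, 0.5% parasitemia and 0.5% hematocrit; compound serially diluted, top final 5 μM, 48 h at 37°C under 5% CO2/5% O2/90% N2, then [8-3H]hypoxanthine 0.3 μCi added for 24 h.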

Mus musculus = experiment: Toxicity in BALB/c mouse at 50 mg/kg, po; assay type: organism-based; set-up: dose 50 mg/kg, route oral; settings: in vivo
[13] = Permeability from apical to basolateral side in human Caco-2 cells; assay type: ADME, cell-based; settings: read-out: permeability
Rattus norvegicus = experiment: Toxicity in Sprague-Dawley rat at 50 mg/kg, po; assay type: organism-based; set-up: dose 50 mg/kg, route oral; settings: in vivo
Outline: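 Female Sprague-Dawley rats, 10-12 weeks, three per group. 50 mg/kg oral gavage in 3% EtOH-7% Tween 80-90% normal saline. Saphenous vein plasma sampled over time, and animals observed for adverse reactions.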

[14] = Oral bioavailability in Sprague-Dawley rat; assay type: ADME, organism-based; settings: in vivo
Outline: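 Female Sprague-Dawley rats, 10-12 weeks, three per group. Oral gavage at 50 mg/kg and jugular-catheter i.v. dose at 2 mg/kg, both in 3% EtOH-7% Tween 80-90% saline. Plasma taken over time, acetonitrile extraction with internal standard, LC/MS. Bioavailability computed as oral AUC/i.v. AUC.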

[15] = AUC in Sprague-Dawley rat at 2 mg/kg, iv; assay type: ADME, organism-based; set-up: dose 2 mg/kg, route intravenous; settings: plasma
Outline: (§5)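 Three female Sprague-Dawley rats per group (10–12 weeks), jugular-vein catheterized; 2 mg/kg in 3% EtOH-7% Tween 80-90% normal saline given through the catheter. Plasma drawn from the catheter at set times, acetonitrile extraction with internal standard, LC/MS quantification.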

[16] = Elimination half life in Sprague-Dawley rat at 2 mg/kg, iv; assay type: ADME, organism-based; set-up: dose 2 mg/kg, route intravenous; settings: in vivo, read-out: beta t1/2; outline: as §5

Row | SMILES | half-life [1] [min] | EC50 (Plasmodium falciparum [2]) [nM] | AUC [3] [µM·h] | half-life [4] [min] | Cmax [5] [µM] | half-life [6] [min] | IC50 [7] [nM] | AUC [8] [µM·h] | Cmax [9] [µM] | half-life [10] [min] | EC50 (Plasmodium falciparum [11]) [nM] | EC50 (Plasmodium falciparum [12]) [nM] | Activity (Mus musculus) | Papp A→B [13] [×10⁻⁶ cm/s] | Activity (Rattus norvegicus) | bioavailability [14] [%] | AUC [15] [µM·h] | half-life [16] [min]
1 | CC(C)COC(=O)N1CCC(CN(C2Cc3cc(C#N)ccc3N(Cc3cncn3C)C2)S(=O)(=O)c2ccccn2)CC1 (stereo not drawn) | 26 | 62 | 33.8 | 62 | 8.4 | 5.1 | 0.7 | 4.67 | 5.4 | 18 | 62 | 62 |  |  |  |  |  | 
2 | CCOC(=O)N1CCC(CN(C2Cc3cc(C#N)ccc3N(Cc3cncn3C)C2)S(=O)(=O)c2ccccn2)CC1 (stereo not drawn) |  | 40 |  |  |  |  | 0.6 |  |  | 12 | 55 | 55 | Non-toxic | 2.6 | Non-toxic |  |  | 
3 | Cn1cncc1CN1CC(N(CC2CCN(C(=O)OC(C)(C)C)CC2)S(=O)(=O)c2ccccn2)Cc2cc(C#N)ccc21 (stereo not drawn) | 54 | 180 | 30.1 | 151 | 6.3 |  | 1.5 | 11.8 |  | 10 | 155 |  |  | 15.5 |  | 124 | 0.967 | 55

Reference: ChEMBL document CHEMBL1138529, “Efficacy, pharmacokinetics, and metabolism of tetrahydroquinoline inhibitors of Plasmodium falciparum protein farnesyltransferase” (Antimicrob Agents Chemother, 2007)
